Source: ChEMBL document CHEMBL4602632, “Synthesis and anti-Mycobacterium tuberculosis activity of imide-β-carboline and carbomethoxy-β-carboline derivatives” (Eur J Med Chem, 2020)
In brackets after ≈: the same amount, converted by molar mass.

Assays:
[1] = system: Mycobacterium tuberculosis; test: Antimycobacterial activity against Mycobacterium tuberculosis H37Rv assessed as reduction in bacterial growth incubated for 7 days by resazurin dye based assay; format: functional; details: 168 h
How it was run: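 REMA broth microdilution: DMSO stocks diluted in 7H9-OADC, standardized inoculum added, final 0.98 to 250 μg/mL; 7 days at 35 °C in normal atmosphere, then 0.01% resazurin and a further 24 h at 35 °C. Read visually. MIC is the lowest concentration preventing the blue-to-pink change. Three independent assays on different days; isoniazid reference, medium, sterility and growth ±2.5% DMSO controls.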

[2] = Cytotoxicity against African green monkey Vero cells assessed as reduction in cell viability incubated for 24 hrs by MTT assay; format: cell-based; details: chlorocebus sabaeus
How it was run: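 VERO (ATCC CCL81) cells grown in DMEM with 10% FBS at 37 °C, 5% CO₂. Seeded at 5 × 10⁴ cells/well for 24 h, then exposed to 1.95–1000 μg/mL in DMEM for 24 h. Washed with PBS, MTT (2 mg/mL in PBS) added for 4 h, dissolved in DMSO, A550 read. CC50 is the highest concentration leaving 50% of cells viable versus control. Three independent assays.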

[3] = Selectivity index, ratio of CC50 for African green monkey Vero cells to MIC for Mycobacterium tuberculosis 73A; format: toxicity
[4] = Selectivity index, ratio of CC50 for African green monkey Vero cells to MIC for Mycobacterium tuberculosis 3614; format: toxicity
[5] = Selectivity index, ratio of CC50 for African green monkey Vero cells to MIC for Mycobacterium tuberculosis 19; format: toxicity
[6] = Selectivity index, ratio of CC50 for African green monkey Vero cells to MIC for Mycobacterium tuberculosis BRF57; format: toxicity
[7] = Selectivity index, ratio of CC50 for African green monkey Vero cells to MIC for Mycobacterium tuberculosis BRF45; format: toxicity
[8] = Selectivity index, ratio of CC50 for African green monkey Vero cells to MIC for Mycobacterium tuberculosis BRF14; format: toxicity
[9] = Selectivity index, ratio of CC50 for African green monkey Vero cells to MIC for Mycobacterium tuberculosis 91; format: toxicity
[10] = Selectivity index, ratio of CC50 for African green monkey Vero cells to MIC for Mycobacterium tuberculosis 71A; format: toxicity
[11] = Selectivity index, ratio of CC50 for African green monkey Vero cells to MIC for Mycobacterium tuberculosis H37Rv; format: toxicity
How it was run: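 Selectivity index computed as the CC50 from VERO MTT assay divided by the REMA MIC against H37Rv.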

[12] = Selectivity index, ratio of CC50 for African green monkey Vero cells to MIC for Mycobacterium tuberculosis BRF16; format: toxicity

Molecule `COC(=O)c1cc2c([nH]c3ccccc32)c(-c2ccccc2)n1` has an MIC [1] of over 828 µM.
`COC(=O)c1cc2c([nH]c3ccccc32)c(-c2ccccc2Cl)n1` gave an MIC [1] of over 744 µM.
`COC(=O)c1cc2c([nH]c3ccccc32)c(-c2ccc(OC)cc2)n1` showed an MIC [1] of 579 µM (≈ 192 µg/mL).
Molecule `COC(=O)c1cc2c([nH]c3ccccc32)c(-c2cccc([N+](=O)[O-])c2)n1` has an MIC [1] of 720 µM (≈ 250 µg/mL).
Work on `COC(=O)c1cc2c([nH]c3ccccc32)c(-c2ccc(N(C)C)cc2)n1` yielded a CC50 at 24 h [2] of 435 µM, a selectivity ratio [3] of 13.9 and a selectivity ratio [4] of 13.5. The selectivity ratio [5] was 13.9, the MIC [1] was 362 µM (≈ 125 µg/mL) and the selectivity ratio [6] was 3.48. For the same molecule, the selectivity ratio [7] was 13.9, the selectivity ratio [8] was 1.74 and the selectivity ratio [9] was 6.96. The selectivity ratio [10] was under 1.74, the selectivity ratio [11] was 3.48 and the selectivity ratio [12] was 3.48.
`O=C(NN1C(=O)CCC1=O)c1cc2c([nH]c3ccccc32)c(-c2ccc(F)cc2)n1` showed a CC50 at 24 h [2] of 270 µM, a selectivity ratio [3] of 8.64 and a selectivity ratio [4] of 4.32. It also gave a selectivity ratio [5] of 4.32, an MIC [1] of 311 µM (≈ 125 µg/mL) and a selectivity ratio [6] of 2.16. It also gave a selectivity ratio [7] of 8.64, a selectivity ratio [8] of 4.32 and a selectivity ratio [9] of 2.16. It also gave a selectivity ratio [10] of 2.16, a selectivity ratio [11] of 2.16 and a selectivity ratio [12] of 4.32.
Molecule `O=C(NN1C(=O)C=CC1=O)c1cc2c([nH]c3ccccc32)c(-c2ccccc2)n1` has an MIC [1] of 654 µM (≈ 250 µg/mL).
`O=C(NN1C(=O)c2ccccc2C1=O)c1cc2c([nH]c3ccccc32)c(-c2ccccc2Cl)n1` showed an MIC [1] of 536 µM (≈ 250 µg/mL).
In the case of `O=C(NN1C(=O)c2ccccc2C1=O)c1cc2c([nH]c3ccccc32)c(-c2cccc([N+](=O)[O-])c2)n1`, the CC50 at 24 h [2] is reported as 650 µM, the selectivity ratio [3] is reported as 5.2 and the selectivity ratio [4] is reported as 5.2. The selectivity ratio [5] was 5.2, the MIC [1] was 262 µM (≈ 125 µg/mL) and the selectivity ratio [6] was under 2.6. It also gave a selectivity ratio [7] of 5.2, a selectivity ratio [8] of 2.6 and a selectivity ratio [9] of under 2.6. For the same molecule, the selectivity ratio [10] was under 2.6, the selectivity ratio [11] was 5.2 and the selectivity ratio [12] was 5.2.
Molecule `COC(=O)c1cc2c([nH]c3ccccc32)c(-c2ccc(O)c(OC)c2)n1` has an MIC [1] of 718 µM (≈ 250 µg/mL).
`O=C(NN1C(=O)C=CC1=O)c1cc2c([nH]c3ccccc32)c(-c2ccc(F)cc2)n1` gave an MIC [1] of 625 µM (≈ 250 µg/mL).
`COc1ccc(-c2nc(C(=O)NN3C(=O)CCC3=O)cc3c2[nH]c2ccccc23)cc1` showed an MIC [1] of over 604 µM.
For `CN(C)c1ccc(-c2nc(C(=O)NN3C(=O)c4ccccc4C3=O)cc3c2[nH]c2ccccc23)cc1`, the MIC [1] was over 526 µM.
For `O=C(NN1C(=O)c2ccccc2C1=O)c1cc2c([nH]c3ccccc32)c(-c2ccccc2)n1`, the CC50 at 24 h [2] was 900 µM, the selectivity ratio [3] was 14.4 and the selectivity ratio [4] was 14.4. The selectivity ratio [5] was 14.4, the MIC [1] was 289 µM (≈ 125 µg/mL) and the selectivity ratio [6] was 7.2. The selectivity ratio [7] was 14.4, the selectivity ratio [8] was 7.2 and the selectivity ratio [9] was 7.2. The selectivity ratio [10] was 7.2, the selectivity ratio [11] was 7.2 and the selectivity ratio [12] was 7.2.
Molecule `O=C(NN1C(=O)c2ccccc2C1=O)c1cc2c([nH]c3ccccc32)c(-c2ccc(F)cc2)n1` has a CC50 at 24 h [2] of 762 µM, a selectivity ratio [3] of 12.2 and a selectivity ratio [4] of 12.2. The selectivity ratio [5] was 12.2, the MIC [1] was 278 µM (≈ 125 µg/mL) and the selectivity ratio [6] was 6.1. The selectivity ratio [7] was 12.2, the selectivity ratio [8] was 12.2 and the selectivity ratio [9] was 6.1. It also gave a selectivity ratio [10] of 6.1 and a selectivity ratio [11] of 6.1.
`COc1ccc(-c2nc(C(=O)NN3C(=O)c4ccccc4C3=O)cc3c2[nH]c2ccccc23)cc1` gave an MIC [1] of over 541 µM.
Molecule `COc1cc(-c2nc(C(=O)NN3C(=O)c4ccccc4C3=O)cc3c2[nH]c2ccccc23)ccc1O` has an MIC [1] of 523 µM (≈ 250 µg/mL).
In the case of `O=C(NN1C(=O)CCC1=O)c1cc2c([nH]c3ccccc32)c(-c2cccc([N+](=O)[O-])c2)n1`, the MIC [1] is reported as over 583 µM.
In the case of `COC(=O)c1cc2c([nH]c3ccccc32)c(-c2ccc(F)cc2)n1`, the MIC [1] is reported as over 781 µM.
`NNC(=O)c1ccncc1` [ISONIAZID] showed an MIC [1] of 0.06 µM (≈ 0.00823 µg/mL).
